Each structure is given as a SMILES string.

The text below walks through data of ChEMBL document CHEMBL4513216, “Probing the Open Global Health Chemical Diversity Library for Multistage-Active Starting Points for Next-Generation Antimalarials” (ACS Infect Dis, 2020).

This series is described as follows: Toxicity liver stage against HepG2, at 10uM. It is filed as cell-based. Also on record: test concentration 10 uM, cell line HepG2-A16-CD81EGFP. To be noted: human, HepG2-A16-CD81EGFP cells; read-out: INHIBITION
Summed up: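 Uninfected HepG2-A16-CD81EGFP cells, 3 × 10^3 per well, 1536-well, plated on prespotted compound at 10 μM final, parasite-free screening media added to match infected plates; puromycin 10 μM positive, DMSO 0.5% negative; run in parallel with 48 h PbLuc assay at 37 °C, 5% CO2; viability by CellTiter-Glo luminescence, normalized to controls.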
As for `NC(=O)CN1C(=O)CO[C@H]2CN(Cc3ccc(F)c(F)c3)C[C@H]21`, the cytotoxicity at 10 µM amounted to 2.44%.

Regarding `Cc1cccc(C)c1NC(=O)CC(CN1CCN(C)CC1)C(=O)O` (configuration not stated), the cytotoxicity at 10 µM was -3.68%.

`Cc1cc(O)cc(=O)n1CCCC(=O)Nc1n[nH]c2cccc(F)c12`: the cytotoxicity at 10 µM was -8.85%.

For the compound `CN(C)S(=O)(=O)NCc1nn(CCN2CCCC2)c(=O)c2ccccc12`, the cytotoxicity at 10 µM was -6.88%.

Turning to `COc1ccc(C)cc1NC(=O)C1CSc2ncc(C)c(=O)n2C1` (configuration not stated), the cytotoxicity at 10 µM was -1.99%.

Take `CC(C)NC(=O)N1CCC2(CC1)CCn1c(C3CC3)cnc12`: the cytotoxicity at 10 µM was determined as 2.04%.

Regarding `CC(C)CS(=O)(=O)N1CCC2(CC1)CCn1c(-c3cnn(C)c3)cnc12`, the cytotoxicity at 10 µM was -131%.

`CC(C)c1cc2c(O)nc(CSCC(=O)NCc3ccncc3)nc2s1`: the cytotoxicity at 10 µM was -6.18%.

For the compound `CCOCCCNC(=O)C(C)n1cc(Br)cn1` (configuration not stated), the cytotoxicity at 10 µM was -4.24%.

For the compound `CCn1cc(CNC(=O)C(C)C)cn1`, the cytotoxicity at 10 µM was found to be 7.74%.

In the case of `COc1cccc(CNCc2ccccc2Cl)c1O`, the cytotoxicity at 10 µM was -13.2%.

For `CN(C)S(=O)(=O)N1CCCC(c2nccnc2-c2cccc(Cl)c2)C1` (configuration not stated), the cytotoxicity at 10 µM was determined as 8.23%.

For the compound `CN1CCC(c2cccc(NCc3nccn3C)n2)CC1`, the cytotoxicity at 10 µM was determined as 8.28%.

Regarding `c1cc(CNc2ncc(-c3cnccn3)c([C@@H]3CCCO3)n2)ccn1`, the cytotoxicity at 10 µM came out at 8.99%.

Turning to `O=C(N1CCOCC1)N1CCCC(c2ncncc2-c2ccncc2)C1` (configuration not stated), the cytotoxicity at 10 µM is -25.9%.

On to `Cc1ccc(S(=O)(=O)N2C[C@H]3C[C@H](NC(=O)c4cc(C)no4)[C@H]3C2)cc1`, for which the cytotoxicity at 10 µM was -11.2%.

Turning to `Cc1ccc2c(c1)C(=O)NCC1(CCN(C(=O)c3cc(C)no3)CC1)O2`, the cytotoxicity at 10 µM was -20.8%.

In the case of `CSCC[C@H]1CN2CCC[C@H]2CN1Cc1cn(C)nc1C`, the cytotoxicity at 10 µM was -9.85%.

For `O=C(c1cncnc1)N1C[C@@H]2CC[C@H](Oc3cccc(F)c3)[C@@H]2C1`, the cytotoxicity at 10 µM was -17.1%.

Take `O=C(C1CC1)N1CCC(c2nc(O)c3c(n2)CN(C2CCCC2)CC3)C1` (configuration not stated): the cytotoxicity at 10 µM was -24.1%.

Turning to `C=C(C)CN(CC)S(=O)(=O)c1c(F)cc(NC(C)=O)cc1F`, the cytotoxicity at 10 µM was -47.1%.

On to `CCOCCOc1ccc(S(=O)(=O)N2CCc3c(nc[nH]c3=O)C2)cc1`, for which the cytotoxicity at 10 µM is -5.85%.

Take `Cn1ccc(C(=O)Nc2nc(-c3ccc4c(c3)CCO4)cs2)cc1=O`: the cytotoxicity at 10 µM is -9.46%.

Turning to `COc1ccccc1NCC(=O)Nc1cnn(Cc2ccccn2)c1`, the cytotoxicity at 10 µM is -0.53%.

Turning to `CC1c2cc(F)ccc2CCN1CCCS(=O)(=O)C(C)C` (configuration not stated), the cytotoxicity at 10 µM is 9.15%.

With `CN(CCc1cccs1)CCc1nccs1`, the cytotoxicity at 10 µM was -5.81%.

Take `CCNC(=O)C(C)NC(=O)Nc1ccccc1SCC` (configuration not stated): the cytotoxicity at 10 µM is -7.4%.

As to `CC(C)SCc1cccc(NC(=O)NC(C)c2nc[nH]n2)c1` (configuration not stated), the cytotoxicity at 10 µM was -45.2%.

Regarding `CCC(C)NC(=O)Nc1cccc(OCC#N)c1` (configuration not stated), the cytotoxicity at 10 µM was -0.146%.

Take `Cn1cc(C(=O)NCCCN2CCCCCC2=O)c(-c2cccnc2)n1`: the cytotoxicity at 10 µM was -8.3%.

With `Cc1cc(C(=O)Nc2ccc(CN3CCOCC3)cn2)n(C)n1`, the cytotoxicity at 10 µM was 3.86%.

Take `COC(=O)NCCC(=O)NC(C)Cc1ccccc1Br` (configuration not stated): the cytotoxicity at 10 µM was -5.29%.

For the compound `CCN1CC(C(=O)NC(C)(C)CC)CC1=O` (configuration not stated), the cytotoxicity at 10 µM turned out to be 1.82%.

With `CCCc1ccc(S(=O)(=O)NCCNC(=O)c2ccoc2)cc1`, the cytotoxicity at 10 µM was found to be 7.36%.

In the case of `O=C(NCCN1C(=O)CCC1=O)c1nc2ccccc2c(=O)[nH]1`, the cytotoxicity at 10 µM was -8.99%.

Regarding `CCCc1noc(C(C)N2CCN(c3ccc(C#N)cn3)CC2)n1` (configuration not stated), the cytotoxicity at 10 µM is -0.487%.

With `OCCN1CCC(CNCc2ccc(N3CCCCC3)cc2)CC1`, the cytotoxicity at 10 µM is -3%.

Take `CC(CC(=O)NS(C)(=O)=O)C1CCCCC1` (configuration not stated): the cytotoxicity at 10 µM was -13.5%.

For the compound `CC(C)C(O)CNC(=O)Nc1ccc(F)c(Cl)c1` (configuration not stated), the cytotoxicity at 10 µM stood at 5.6%.

On to `CCNC(=O)C1CCCN(C(=O)Nc2ccc3c(c2)CCCN3C)C1` (configuration not stated), for which the cytotoxicity at 10 µM was 13.6%.

Regarding `CC(C)NC(=O)CN(C)C1CCN(c2ccc(C#N)cn2)CC1`, the cytotoxicity at 10 µM is -16.1%.

Turning to `CCS(=O)(=O)NC1CCCN(c2ccc(F)cc2C)C1=O` (configuration not stated), the cytotoxicity at 10 µM was 3.93%.

`Cc1cc(CNC(=O)c2cccs2)ccc1S(C)(=O)=O`: the cytotoxicity at 10 µM is 3.38%.

Take `OCC(O)CSCc1cc(Cl)ccc1Cl` (configuration not stated): the cytotoxicity at 10 µM was -147%.

For the compound `COc1ccccc1CN(CC1CCCO1)C(=O)c1ccc(F)cn1` (configuration not stated), the cytotoxicity at 10 µM is -3.85%.

As for `CCC(CC)S(=O)(=O)NC(=O)c1ccc2c(c1)ncn2C`, the cytotoxicity at 10 µM is -6.58%.

On to `CCn1cc(CNC2CCN(c3cccc(Cl)c3)C2)cn1` (configuration not stated), for which the cytotoxicity at 10 µM is -10.1%.

In the case of `N#Cc1ccc(N2CCCN(CC(N)=O)CC2)cc1`, the cytotoxicity at 10 µM was determined as 3.11%.

Consider `CC(C)N(Cc1cnn(C)c1)C(=O)c1ccnc(N(C)C)c1`, for which the cytotoxicity at 10 µM amounted to 10.6%.

In the case of `Cc1nsc(NC2CCOC3(CCCCC3)C2)n1` (configuration not stated), the cytotoxicity at 10 µM is 5%.

As to `Cc1oc(C(=O)O)cc1S(=O)(=O)Nc1cccc(-c2nccs2)c1`, the cytotoxicity at 10 µM was -1.01%.

`NC(=O)C1(CNCc2csc(-c3cccs3)n2)CCOCC1`: the cytotoxicity at 10 µM is -19.3%.

On to `CCC(CC)CNC(=O)N(C)C(C)c1ccccn1` (configuration not stated), for which the cytotoxicity at 10 µM is -6.2%.

On to `N#CCCN(C(=O)CN1CCCC1C1CCCCC1)c1ccccc1` (configuration not stated), for which the cytotoxicity at 10 µM was -12.1%.

On to `COc1ccccc1OCC(=O)NS(=O)(=O)c1cc(F)ccc1F`, for which the cytotoxicity at 10 µM is -9.18%.

Consider `COc1ccc(OCC(=O)NC(C)c2ccccc2)c(C(=O)O)c1` (configuration not stated), for which the cytotoxicity at 10 µM was determined as 2.4%.

For `Cc1nc(CN2CCC(CNC(=O)Nc3ccccn3)CC2)oc1C`, the cytotoxicity at 10 µM is -3.5%.

With `CN(Cc1cccc(F)c1)C(=O)CN1CCCC1CCc1ccccc1` (configuration not stated), the cytotoxicity at 10 µM was -12%.

`O=C(NCCC1CCCO1)c1ccccc1N1CCOCC1` (configuration not stated): the cytotoxicity at 10 µM was -10.8%.

Consider `CC(NC(=O)c1nc(=O)[nH][nH]1)c1ccc(OCC2CC2)c(F)c1` (configuration not stated), for which the cytotoxicity at 10 µM was -5.75%.

Consider `CC1CN(CC(=O)NC(=O)NCc2ccccc2)CCO1` (configuration not stated), for which the cytotoxicity at 10 µM is -7.07%.

Take `CCOCC(=O)N1CC[C@H]2O[C@@H](C)C[C@H]2C1`: the cytotoxicity at 10 µM is -67.9%.

For the compound `COc1nn(C)c2c1CCCN(C(=O)c1cc[nH]n1)C2`, the cytotoxicity at 10 µM is -5.2%.

As for `CC(C)Cc1n[nH]c(C2CC(=O)N(CC(C)C)C2)n1` (configuration not stated), the cytotoxicity at 10 µM turned out to be 3.49%.

For the compound `CNC(=O)C1CCCN(c2nc(-c3ccco3)nc3c2CCNCC3)C1` (configuration not stated), the cytotoxicity at 10 µM is -7.74%.

`CC(C)(C)c1ncc2c(n1)CN(C(=O)c1ccc(C#N)nc1)C2`: the cytotoxicity at 10 µM is -6.39%.

As for `COc1ccc2c(c1)C(C(=O)NCCN1CCNC1=O)CC(=O)N2` (configuration not stated), the cytotoxicity at 10 µM was -1.13%.

With `c1cc(-c2nc3c(c(NCCc4c[nH]cn4)n2)CCNCC3)ccn1`, the cytotoxicity at 10 µM was -146%.

On to `O=C(O)c1ccccc1C1CCN(C2Cc3ccccc3C2)C1` (configuration not stated), for which the cytotoxicity at 10 µM turned out to be 12.7%.

On to `CN(Cc1ccc2nsnc2c1)C(=O)Cn1ncc(N(C)C)cc1=O`, for which the cytotoxicity at 10 µM worked out at 3.67%.

`OC[C@H]1CN(Cc2c(Cl)cncc2Cl)C[C@H]1CN1CCCCCC1`: the cytotoxicity at 10 µM was -112%.

On to `Nc1ccc(-c2ccc(F)cc2Cl)cn1`, for which the cytotoxicity at 10 µM is -151%.

With `CN(C)S(=O)(=O)NCc1cccnc1Oc1ccccc1F`, the cytotoxicity at 10 µM was 1.81%.

`COc1cccc2c1OCC(C(=O)N1CCN(C3CCSCC3)CC1)C2` (configuration not stated): the cytotoxicity at 10 µM is -1.62%.

With `CCc1nnc(CN(C)C[C@@H]2CCCN3CCCC[C@H]23)o1`, the cytotoxicity at 10 µM was 1.52%.

On to `O=C(O)COc1ccc(Cl)cc1CN1CCC2(CCNCC2)CC1`, for which the cytotoxicity at 10 µM was 6.45%.

For the compound `CN1C(=O)CC(C(=O)O)C12CCN(Cc1ccc(Cl)c(Cl)c1)CC2` (configuration not stated), the cytotoxicity at 10 µM was 2.12%.

Regarding `CN(C)C(=O)c1noc2c1CN(C(=O)CCC1CCCCN1C)CC2` (configuration not stated), the cytotoxicity at 10 µM was -2.74%.

In the case of `CSCc1nc(CNC(=O)C2CCCN(CC(N)=O)C2)cs1` (configuration not stated), the cytotoxicity at 10 µM was -7.82%.

`CCCN(C(=O)COC)c1nc2c(s1)CCc1c-2cnn1C`: the cytotoxicity at 10 µM amounted to 5.15%.

Take `Cn1cc(NC(=O)N2CCC(NS(C)(=O)=O)CC2)ccc1=O`: the cytotoxicity at 10 µM was -7.05%.

`Cc1nn(C)c(N(C)C)c1CNC1CCOc2c(F)cccc21` (configuration not stated): the cytotoxicity at 10 µM was -13.9%.

`CS(=O)(=O)N1CCCCCC1C1CCN(c2ncccc2C#N)CC1` (configuration not stated): the cytotoxicity at 10 µM is -3.2%.

As for `Cn1cc(CNC2CCCN(Cc3noc(C4CC4)n3)C2)cn1` (configuration not stated), the cytotoxicity at 10 µM was -9.52%.

As to `COc1ccc2c(c1)CN(Cc1nc3c(cnn3C)c(=O)[nH]1)CC2`, the cytotoxicity at 10 µM was -8.57%.

Turning to `c1cnn(-c2ccc(CN3CCOC(Cn4cncn4)C3)cc2)c1` (configuration not stated), the cytotoxicity at 10 µM is -13.6%.

Regarding `c1ccc(-c2cnc(CN3CCCC3Cn3cncn3)o2)cc1` (configuration not stated), the cytotoxicity at 10 µM was -5.82%.

As to `Cn1cc(C(=O)CC2CCCN2C(=O)c2n[nH]c3ccccc23)cn1` (configuration not stated), the cytotoxicity at 10 µM is -0.842%.

In the case of `CC(c1nc(C2CC2)no1)N1CCN(Cc2ccccc2F)CC1` (configuration not stated), the cytotoxicity at 10 µM is 1.03%.

On to `Cc1ccc(C(=O)N2CC3(CCNCC3)c3cc(Cl)ccc32)cn1`, for which the cytotoxicity at 10 µM is 1.61%.

In the case of `O=C(c1ccncc1)N1CC2(CCNCC2)c2cc(Cl)ccc21`, the cytotoxicity at 10 µM is -3.22%.

With `Cc1cc2c(=O)n3c(nc2s1)CCN(Cc1cncn1C)CC3`, the cytotoxicity at 10 µM is -14.2%.

For the compound `CCO[C@@H]1CO[C@@]2(CCCN(Cc3scnc3C)C2)C1`, the cytotoxicity at 10 µM was -9.06%.

In the case of `CN(C)C(=O)NCc1cc(=O)n2c(n1)CN(Cc1ccoc1)CCC2`, the cytotoxicity at 10 µM is -99.3%.

`Cc1oncc1C(=O)N1CCC2(CCN(Cc3cccnc3)C2=O)C1` (configuration not stated): the cytotoxicity at 10 µM is -144%.

Take `CC(=O)NCC(=O)N1Cc2nccn2CC(CN(C)C(C)C)C1` (configuration not stated): the cytotoxicity at 10 µM was -75.7%.

Take `Cc1ccc(CN2Cc3c(C(=O)N(C)C)nn(C)c3C2)s1`: the cytotoxicity at 10 µM was -12.6%.
